Reference: ChEMBL document CHEMBL1156908, “Characterization of tunable piperidine and piperazine carbamates as inhibitors of endocannabinoid hydrolases” (J Med Chem, 2010)
Active and inactive are the calls of the source. The calls are words filed in the database; no cut-off is given here.

What was measured:
[1] = biological target: T1, Fatty-acid amide hydrolase 1 (Mus musculus, UniProt O08914); assay: Inhibition of FAAH in mouse brain membrane; format: cell membranes
T1 sequence (O08914 whole entry): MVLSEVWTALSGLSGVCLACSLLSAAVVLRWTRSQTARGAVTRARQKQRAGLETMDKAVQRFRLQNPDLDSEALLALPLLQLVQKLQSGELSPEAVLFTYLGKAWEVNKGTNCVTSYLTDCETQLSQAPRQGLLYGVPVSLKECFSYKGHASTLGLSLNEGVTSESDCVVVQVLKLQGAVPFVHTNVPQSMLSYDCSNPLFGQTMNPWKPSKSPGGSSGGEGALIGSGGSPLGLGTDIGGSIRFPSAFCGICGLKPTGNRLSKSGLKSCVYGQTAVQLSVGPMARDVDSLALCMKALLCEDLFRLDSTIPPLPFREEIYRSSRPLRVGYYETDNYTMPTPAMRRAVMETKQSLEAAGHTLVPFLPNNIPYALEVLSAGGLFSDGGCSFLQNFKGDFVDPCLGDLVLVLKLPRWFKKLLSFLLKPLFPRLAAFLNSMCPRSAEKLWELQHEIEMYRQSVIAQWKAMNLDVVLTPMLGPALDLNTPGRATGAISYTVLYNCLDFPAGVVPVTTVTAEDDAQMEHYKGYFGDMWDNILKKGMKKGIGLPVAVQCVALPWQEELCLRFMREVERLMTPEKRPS
Procedure, shortened: (§1)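 Mouse brain membrane fraction (Dounce homogenized in PBS pH 7.5, 1,400 × g debris spin, 64,000 × g 45 min pellet, resuspended) at 1 mg/ml in PBS. Inhibitor preincubated 30 min at 37°C, then FP-rhodamine 1 μM final for 30 min at 25°C. SDS-PAGE with in-gel fluorescence scanning. IC50 from fitted integrated band intensities, mean of at least triplicates.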

Monoglyceride lipase = biological target: T2, Monoglyceride lipase (Mus musculus, UniProt O35678); assay: Inhibition of MAGL in mouse brain membrane; format: cell membranes; procedure, shortened: as §1
T2 sequence (O35678 whole entry): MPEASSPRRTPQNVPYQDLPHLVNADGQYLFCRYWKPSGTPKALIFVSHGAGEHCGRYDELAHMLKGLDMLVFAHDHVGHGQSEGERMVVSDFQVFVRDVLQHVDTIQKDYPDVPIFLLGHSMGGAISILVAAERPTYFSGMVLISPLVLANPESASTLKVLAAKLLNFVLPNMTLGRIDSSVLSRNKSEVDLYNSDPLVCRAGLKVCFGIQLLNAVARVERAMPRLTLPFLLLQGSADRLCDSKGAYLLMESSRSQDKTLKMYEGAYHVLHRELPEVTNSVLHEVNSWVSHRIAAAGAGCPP

[2] = biological target: T3, Monoacylglycerol lipase ABHD6 (Mus musculus, UniProt Q8R2Y0); assay: Inhibition of ABHD6 in mouse brain membrane; format: cell membranes; procedure, shortened: as §1
T3 sequence (Q8R2Y0 whole entry): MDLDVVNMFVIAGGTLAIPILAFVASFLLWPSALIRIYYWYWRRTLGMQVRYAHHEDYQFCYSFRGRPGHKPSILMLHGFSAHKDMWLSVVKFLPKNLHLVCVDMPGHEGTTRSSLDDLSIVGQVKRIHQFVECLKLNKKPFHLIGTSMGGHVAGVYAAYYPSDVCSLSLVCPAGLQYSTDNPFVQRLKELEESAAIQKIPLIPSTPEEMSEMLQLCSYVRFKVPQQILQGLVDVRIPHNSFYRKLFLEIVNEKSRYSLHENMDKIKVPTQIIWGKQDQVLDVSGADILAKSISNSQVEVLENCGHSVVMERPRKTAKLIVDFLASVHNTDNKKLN

[3] = biological target: T4, Patatin-like phospholipase domain-containing protein 6 (Mus musculus, UniProt Q3TRM4); assay: Inhibition of NTE in mouse brain membrane; format: cell membranes; procedure, shortened: as §1
T4 sequence (Q3TRM4 whole entry): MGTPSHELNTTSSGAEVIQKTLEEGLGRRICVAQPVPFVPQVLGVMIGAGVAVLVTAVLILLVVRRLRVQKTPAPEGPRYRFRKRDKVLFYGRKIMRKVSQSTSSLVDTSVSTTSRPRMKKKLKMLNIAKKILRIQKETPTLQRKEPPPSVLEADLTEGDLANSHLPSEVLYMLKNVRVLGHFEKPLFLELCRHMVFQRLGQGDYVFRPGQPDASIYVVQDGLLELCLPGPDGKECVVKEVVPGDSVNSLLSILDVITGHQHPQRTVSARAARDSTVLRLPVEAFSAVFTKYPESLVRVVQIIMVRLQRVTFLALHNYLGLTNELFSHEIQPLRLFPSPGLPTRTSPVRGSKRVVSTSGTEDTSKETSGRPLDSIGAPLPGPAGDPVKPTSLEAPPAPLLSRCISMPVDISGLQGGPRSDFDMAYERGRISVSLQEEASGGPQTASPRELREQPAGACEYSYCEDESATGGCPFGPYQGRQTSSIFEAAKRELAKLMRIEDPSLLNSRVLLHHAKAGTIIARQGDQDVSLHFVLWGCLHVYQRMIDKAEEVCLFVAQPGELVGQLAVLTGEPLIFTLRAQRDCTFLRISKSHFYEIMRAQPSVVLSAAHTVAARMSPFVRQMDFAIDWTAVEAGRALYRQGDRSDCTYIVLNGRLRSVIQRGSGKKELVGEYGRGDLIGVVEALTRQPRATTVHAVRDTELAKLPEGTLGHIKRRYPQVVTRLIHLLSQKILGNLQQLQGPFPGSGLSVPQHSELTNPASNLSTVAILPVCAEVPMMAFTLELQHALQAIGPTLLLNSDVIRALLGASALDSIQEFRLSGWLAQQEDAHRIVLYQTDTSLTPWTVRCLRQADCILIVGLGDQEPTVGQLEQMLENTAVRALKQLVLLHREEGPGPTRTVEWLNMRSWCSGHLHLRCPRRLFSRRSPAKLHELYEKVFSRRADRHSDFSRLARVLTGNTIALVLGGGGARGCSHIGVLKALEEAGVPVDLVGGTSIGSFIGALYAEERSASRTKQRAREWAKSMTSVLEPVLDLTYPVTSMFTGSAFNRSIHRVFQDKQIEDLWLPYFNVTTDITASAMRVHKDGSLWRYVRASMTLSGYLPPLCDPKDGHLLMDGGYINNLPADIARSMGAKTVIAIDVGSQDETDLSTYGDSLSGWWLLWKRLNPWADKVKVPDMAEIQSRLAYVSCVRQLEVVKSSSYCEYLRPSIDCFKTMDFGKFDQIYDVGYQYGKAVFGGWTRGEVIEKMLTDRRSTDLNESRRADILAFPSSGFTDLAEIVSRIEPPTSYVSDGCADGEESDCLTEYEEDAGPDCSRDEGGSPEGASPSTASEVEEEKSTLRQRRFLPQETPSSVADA

[4] = biological target: T5, Patatin-like phospholipase domain-containing protein 6 (Mus musculus) (UniProt Q3TRM4); assay: Inhibition of NTE in mouse brain membrane at 100 uM; format: cell membranes
T5 sequence (whole entry): T4 sequence (Q3TRM4 whole entry)
Procedure, shortened: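 Competitive ABPP on mouse brain membrane proteome at 1 mg/ml in PBS. Inhibitor at 100 μM for 30 min at 37°C, then FP-rhodamine 1 μM final for 30 min at 25°C. SDS-PAGE and in-gel fluorescence scanning. Percent loss of NTE band labeling.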

Mus musculus [5] = assay: In vivo inhibition of FAAH in mouse at 20 mg/kg, ip; format: functional, organism-based; set-up: dose 20 mg/kg
Mus musculus [6] = assay: In vivo inhibition of FAAH in mouse at 100 mg/kg, po; format: functional, organism-based; set-up: dose 100 mg/kg
Mus musculus [7] = assay: In vivo inhibition of MAGL in mouse at 20 mg/kg, ip; format: functional, organism-based; set-up: dose 20 mg/kg
Mus musculus [8] = assay: In vivo inhibition of MAGL in mouse at 100 mg/kg, po; format: functional, organism-based; set-up: dose 100 mg/kg
Mus musculus [9] = assay: Toxicity in mouse assessed as death at 20 mg/kg, ip for 6 days; format: organism-based; set-up: dose 20 mg/kg, route intraperitoneal; settings: in vivo, 144 h

SMILES	IC50 [1] [nM]	IC50 (Monoglyceride lipase) [nM]	IC50 [2] [nM]	IC50 [3] [nM]	inhibition [4] [%]	Activity (Mus musculus [5])	Activity (Mus musculus [6])	Activity (Mus musculus [7])	Activity (Mus musculus [8])	Activity (Mus musculus [9])
COc1ccc(Oc2cccc(CN3CCN(C(=O)Oc4ccc([N+](=O)[O-])cc4)CC3)c2)cc1	90	130	460	2900	60	–	–	–	–	–
Cc1ccc(Oc2cccc(CN3CCN(C(=O)Oc4ccc([N+](=O)[O-])cc4)CC3)c2)cc1	40	500	1130	3000	70	–	–	–	–	–
O=C(Oc1ccc([N+](=O)[O-])cc1)N1CCN(Cc2cccc(Oc3ccccn3)c2)CC1	40	50	60	1270	73	–	–	–	–	–
O=C(Oc1ccc([N+](=O)[O-])cc1)N1CCN(Cc2cccc(Oc3ccccc3)c2)CC1	13	–	50	> 50000	50	inactive	inactive	inactive	inactive	Non-toxic
O=C(Oc1ccc([N+](=O)[O-])cc1)N1CCN(Cc2cccc(Oc3cccc(C(F)(F)F)c3)c2)CC1	5	300	320	14400	57	–	–	–	–	–
O=C(Oc1ccc([N+](=O)[O-])cc1)N1CCN(Cc2cc(Br)ccc2O)CC1	720	90	130	3240	73	–	–	–	–	–
O=C(Oc1ccc([N+](=O)[O-])cc1)N1CCN(Cc2ccc(-c3ccccc3OC(F)(F)F)o2)CC1	5	70	180	570	81	–	–	–	–	–
